In the RNAGym collection of RNA variant scans (doi:10.1038/s41586-018-0170-7):

B1: tRNA (parent)
chain: GUUCCGUUGGCGUAAUGGUAACGCGUCUCCCUCCUAAGGAGAAGACUGCGGGUUCGAGUCCCGUACGGAACG

Variants of: B1
Experiment: yeast fitness, log relative to wild type (ln ratio); higher = fitter; tRNA-Arg(CCU), competitive growth, 37 C, 1 M NaCl
Outline: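 Two independent transformations put a combinatorial tRNA-Arg(CCU) variant library on a HIS3 centromeric plasmid into BY4742 lacking the chromosomal gene. Pools were grown in SC-HIS at 30 °C for 4 generations, then in SC-HIS 1M NaCl at 37 °C for ~6.5 generations (~26.5 h), with three outputs taken per input. Fitness compares a genotype's generations with the wild type's as a natural log ratio. Those generations are OD-scaled log2 output/input frequencies, inverse-variance weighted across replicates, from 125 bp paired-end Illumina counts.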

| Variant | yeast fitness (ln) |
| --- | --- |
| G1A U2C G6A A70G | -0.0946 |
| U2G G6U C27U C46U A70U C71U | -0.171 |
| G6A C27U A43C C46U C66A A70U C71U | -0.346 |
| U2G G6U C27U A43C C46U | -0.127 |
| G1A C27U A43C C66A A69G A70U | -0.391 |
| G1A G6U C27U C46U C66U A69G A70U C71U | -0.4 |
| G1A G6A C27U C46U C66A A70U C71U | -0.228 |
| G1A U2G C27U A43C C66A A69G C71U | -0.297 |
| G1A U2C C46U C66U A70G C71U | -0.01 |
| G1A G6A C66A A70U | -0.0411 |
| U2C G6U C27U C46U C66A A69G A70U C71U | -0.319 |
| G1A U2G G6A C27U C66A A70U | -0.129 |
| C27U A43C A69G A70U | -0.204 |
| G1A U2C G6U A43C C66A A70G | -0.0507 |
| G1A C27U A43C C46U A70G | -0.147 |
| G1A C27U A43C C66A A70U | -0.136 |
| U2G G6A C27U C46U C66U A69G A70U C71U | -0.394 |
| G1A G6A C27U C71U | -0.238 |
| C27U A43C C46U A70U | -0.0673 |
| U2G G6U C27U A43C A69G A70G | -0.322 |
| G1A U2G G6A C46U C66U A69G A70G C71U | -0.413 |
| G1A A43C C66A A70G C71U | -0.164 |
| U2C G6A C27U | -0.0332 |
| G1A U2G G6U C46U A69G C71U | -0.3 |

| Variant | yeast fitness (ln) |
| --- | --- |
| G1A U2G G6U C27U A43C | -0.3 |
| U2C C27U A43C C46U C66U A70G C71U | -0.406 |
| G1A U2C G6A C27U A43C C46U A69G A70U C71U | -0.408 |
| G1A U2C A43C A69G A70U C71U | -0.29 |
| U2G G6A C27U A43C A69G A70G | -0.168 |
| G1A G6A A43C C46U C66U A69G A70G C71U | -0.274 |
| G1A G6U C27U A43C C46U A70G C71U | -0.321 |
| U2G G6U C66A A69G A70U | -0.000141 |
| U2G G6U C46U C66A A70G | -0.0357 |
| C27U A43C C66U A69G | -0.384 |
| G1A U2C G6A C27U C46U A70U | -0.0702 |
| U2C G6A C27U A43C A70U C71U | -0.243 |
| G1A U2C G6U C46U A69G A70U | -0.0237 |
| G1A U2G C27U A43C C46U C66U A69G A70U C71U | -0.5 |
| U2C G6A C27U C46U C66A A69G A70U C71U | -0.384 |
| U2C G6A C46U C66U C71U | -0.164 |
| G1A U2G C27U A43C C66U A70U | -0.282 |
| G6A C27U A70U C71U | -0.227 |
| U2G G6U C66A A69G A70U C71U | -0.726 |
| G1A U2C C27U A43C C66U A70G C71U | -0.197 |
| G1A U2G C27U C66U C71U | -0.244 |
| U2C G6A C27U A43C C71U | -0.209 |
| U2G G6U C71U | -0.173 |
| G6A C27U C46U A69G C71U | -0.252 |

| Variant | yeast fitness (ln) |
| --- | --- |
| U2C G6A C27U A69G C71U | -0.0988 |
| G6U C46U A69G A70U C71U | -0.301 |
| G6U A43C C46U C66A C71U | -0.0527 |
| U2C C27U A43C C66A A70U | -0.145 |
| G1A A43C C66U A69G A70G | -0.243 |
| G1A U2G A43C C46U C66A C71U | -0.138 |
| A43C C66U A69G A70U C71U | -0.365 |
| G1A C46U A70U | -0.0349 |
| U2G G6U C27U C66A A69G A70G | -0.145 |
| G6A C27U C46U A69G A70G | -0.237 |
| G6A C27U C46U A69G A70U | -0.257 |
| U2C G6A C27U A43C | -0.0322 |
| G1A U2G G6A C27U A43C C46U C66U A69G A70G C71U | -0.433 |
| G1A A43C C46U C66A A69G A70U | -0.113 |
| G1A U2G G6U C46U C66A A69G A70U | -0.0992 |
| G1A U2C G6U C27U C66U A70G C71U | -0.496 |
| U2G G6U A43C A69G A70U C71U | -0.433 |
| G1A U2G G6U C46U C66A | -0.122 |
| U2C C27U | -0.0171 |
| G1A U2G G6U C27U A43C C66U A70U C71U | -0.429 |
| G1A U2C C27U A43C C46U A69G A70U | -0.0492 |
| G1A U2G G6A C27U C46U | -0.154 |
| G1A G6A C27U A43C C71U | -0.213 |
| U2G G6U C27U C46U C71U | -0.199 |

| Variant | yeast fitness (ln) |
| --- | --- |
| G1A U2C C46U A70G | -0.014 |
| U2G G6A A43C C66U A70U C71U | -0.49 |
| A43C C46U C66A A70G C71U | -0.0713 |
| U2G G6U C27U C66U A70G C71U | -0.312 |
| U2G C27U A43C C46U A69G A70G | -0.114 |
| U2G C66A A70G | -0.0918 |
| G1A U2C G6U C46U C66U A70G | -0.265 |
| U2C C27U A70G C71U | -0.0321 |
| U2G C27U A43C A70U | -0.0184 |
| A43C C46U A69G C71U | -0.0511 |
| U2G A43C C66U A69G A70U | -0.307 |
| G1A U2G G6A C66U A70U | -0.319 |
| G1A U2C C27U C46U C66A C71U | -0.12 |
| G6A C27U C46U A70U C71U | -0.218 |
| G1A U2C C27U A43C A70G C71U | -0.0249 |
| G1A U2G G6A C66A A70U | -0.0697 |
| U2G G6U A43C C46U A69G A70G | -0.183 |
| G1A G6U C27U C46U C66A A69G A70G C71U | -0.58 |
| U2C A43C C66A C71U | -0.169 |
| G1A U2G G6A C27U A70U C71U | -0.264 |
| U2C G6U C27U C66A C71U | -0.15 |
| U2G C27U A43C C66A A69G A70U C71U | -0.477 |
| G1A U2G G6A C27U A43C C66U A70U C71U | -0.536 |
| G6A C27U C66U A69G A70U C71U | -0.462 |

| Variant | yeast fitness (ln) |
| --- | --- |
| C66A A69G C71U | -0.108 |
| C27U A43C C46U C66U A69G | -0.204 |
| G6U C46U C66A A69G | -0.0364 |
| G1A G6A C66U C71U | -0.0242 |
| U2G C46U C66A A69G C71U | -0.191 |
| G1A U2G A43C C66U | -0.246 |
| G1A U2C G6U A43C A70U | -0.153 |
| G6A C27U A43C A69G A70U C71U | -0.238 |
| G1A U2C C27U C46U C66U A69G A70G | -0.11 |
| G1A U2G G6U C27U C46U C66U A69G A70G C71U | -0.339 |
| G1A U2G G6U A69G C71U | -0.224 |
| U2C C46U C66U A69G A70U C71U | -0.359 |
| U2C G6A A43C C46U C66U A70G | -0.0107 |
| G1A U2G G6U C27U C46U A69G A70G C71U | -0.35 |
| U2G C46U A69G A70U | 0.00211 |
| U2G C66U A70G | -0.0789 |
| G6U C46U C66A A69G A70G C71U | -0.414 |
| U2G G6U C27U A43C A69G | -0.268 |
| G1A U2G G6A A69G C71U | -0.244 |
| G1A G6U C46U A69G A70G C71U | -0.216 |
| G6A C66A A69G A70G | -0.159 |
| G6U A43C A70G | -0.296 |
| U2G G6U C27U C66U A69G A70U | -0.276 |
| U2G G6A C27U A43C C46U C66U A69G A70U C71U | -0.433 |

| Variant | yeast fitness (ln) |
| --- | --- |
| G1A G6A C27U A69G A70G C71U | -0.344 |
| A43C C46U A69G A70U C71U | -0.273 |
| U2C C46U A69G A70U | -0.0822 |
| U2G G6U C66U A70U | -0.0342 |
| G6A A70G C71U | -0.175 |
| G1A G6U C27U C46U C66A A69G C71U | -0.187 |
| G1A U2C A43C C66U A69G A70G C71U | -0.287 |
| U2G C27U A43C C66U A69G A70U | -0.346 |
| U2C A43C A69G A70G C71U | -0.0143 |
| C46U C66U A70U C71U | -0.148 |
| U2C C27U C46U C71U | -0.268 |
| C27U A69G A70U | -0.206 |
| G1A U2G A43C C46U C66U A70G C71U | -0.243 |
| G1A G6U A43C C66A A70G | -0.135 |
| G1A G6U A70U C71U | -0.213 |
| U2C G6U C27U A43C C46U A70U | -0.151 |
| U2G G6A C27U A43C C66A A70G | -0.195 |
| A43C C46U A69G A70G C71U | -0.0835 |
| G1A C27U A43C A69G A70G | -0.303 |
| U2C G6U C66U A70U | -0.0735 |
| U2C G6A C46U C66U A70U | -0.0206 |
| G1A U2G G6A C46U C66A A69G A70G C71U | -0.354 |
| U2G C27U A43C A69G A70G C71U | -0.204 |
| G1A C66U C71U | -0.105 |

| Variant | yeast fitness (ln) |
| --- | --- |
| G1A C46U C66A A70G C71U | -0.11 |
| G1A G6U C46U C66A | -0.0835 |
| G1A C27U A43C C66U A70U | -0.201 |
| C27U A43C C66U A69G C71U | -0.344 |
| G1A C27U A43C C46U C66A A70G C71U | -0.211 |
| G6U C46U C66A A70G | -0.00887 |
| G6A C27U A43C C66U A69G C71U | -0.368 |
| G1A U2C G6A C27U A43C C46U C66U A70G | -0.155 |
| G1A U2G A69G C71U | -0.135 |
| U2C A43C C46U A69G A70U | -0.144 |
| A43C C46U C66U A70G C71U | -0.149 |
| G6A C27U C46U C66A A69G A70G C71U | -0.221 |
| G1A U2G G6A C27U C46U C66U A70U | -0.28 |
| G1A U2G C27U C66U A69G A70U C71U | -0.511 |
| G1A U2G G6A | -0.0537 |
| U2C A43C C46U C66A | 0.0909 |
| U2C A43C C46U C66U | -0.0687 |
| U2G C27U A43C C66A A70U C71U | -0.319 |
| G1A U2G A43C C46U C66A A69G A70U C71U | -0.233 |
| G1A U2C G6U A43C C46U C66A A69G A70G C71U | -0.0061 |
| G6U A43C C66U A70G C71U | -0.392 |
| U2G G6A C27U A43C C66U A70G | -0.223 |
| G1A G6U A43C C46U C66A A69G C71U | -0.198 |
